How the values were obtained:
[1] = system: HCT116 (ATCC – CCL-247, colon carcinoma); assay: MTT cell viability assay, HCT116; format: cell-based; details: Homo sapiens, HCT-116, read-out: IC50 HCT116
[2] = system: MRC5 (ATCC – CCL-171, human diploid fibroblast cell line); assay: cells; details: MRC5, read-out: IC50 MRC5
[3] = system: MCF7 (ATCC – HTB-22, breast carcinoma); assay: MTT cell viability assay, MCF7; format: cell-based; details: Homo sapiens, MCF7, read-out: IC50 MCF7
[4] = system: A549 (ATCC – CCL-185, lung carcinoma); assay: MTT cell viability assay, A549; format: cell-based; details: Homo sapiens, A549, read-out: IC50 A549
MCF7 cell line = assay: γH2AX labelling for DNA double-strand breaks; format: cell-based; details: compounds at IC50, etoposide 10 μM
Method in brief: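 To detect DNA double-strand breaks, MCF7 cells were exposed to the test compounds for 24 and 48 h, with etoposide as the positive control and 0.1% DMSO as the vehicle. γH2AX labelling was quantified by flow cytometry. n = 3; two-way ANOVA with Tukey's test.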

MCF7 breast cancer cells = assay: Apoptosis, annexin V staining and flow cytometry; format: cell-based; details: compounds at IC50, etoposide 10 μM
Method in brief: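 MCF7 cells were exposed to the test compounds for 24 or 48 h, with etoposide (10 μM) as the positive control and 0.1% DMSO as the untreated control. Cells were stained with annexin V and analysed by flow cytometry into live, early apoptotic and late apoptotic fractions.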

MCF7 cells = assay: Cell cycle analysis; format: cell-based; details: compounds at IC50, ETP 10 μM
Method in brief: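 MCF7 cells were treated with the test compounds for 24 and 48 h, with etoposide as the positive control and 0.1% DMSO as the vehicle. Cells were stained with propidium iodide and their G1, S and G2 distribution was read by flow cytometry. n = 3; two-way ANOVA with Tukey's test.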

SMILES	IC50 [1]	IC50 [2]	IC50 [3]	IC50 [4]	further results
N#CC1=C(N)OC2=C(C(=O)CCC2)C1c1ccc(-n2cc(Br)cn2)cc1 (stereo not drawn) [Compound 7d, 2-Amino-4-(4-(4-bromo-1H-pyrazol-1-yl)phenyl)-5-oxo-5,6,7,8-tetrahydro-4H-chromene-3-carbonitrile]	45.7 ± 0.67 µM	> 200 µM	56.1 ± 3.79 µM	23.6 ± 1.29 µM	
Cc1cc2c(c(=O)o1)C(c1ccc(OCc3cn(-c4ccc(Cl)cc4)nn3)cc1)C(C#N)=C(N)O2 (stereo not drawn) [Compound 17b, 2-Amino-4-(4-((1-(4-chlorophenyl)-1H-1,2,3-triazol-4-yl)methoxy)phenyl)-7-methyl-5-oxo-4H,5H-pyrano[4,3-b]pyran-3-carbonitrile]	47.4 ± 4.13 µM	> 200 µM	36.06 ± 0.31 µM	20.4 ± 1.87 µM	
N#CC1=C(N)Oc2c(c(=O)oc3ccccc23)C1c1ccc(OCc2cn(-c3ccc(Cl)cc3)nn2)cc1 (stereo not drawn) [Compound 15b, 2-Amino-4-(4-((1-(4-chlorophenyl)-1H-1,2,3-triazol-4-yl)methoxy)phenyl)-5-oxo-4H,5H-pyrano[3,2-c]chromene-3-carbonitrile]	> 200 µM	> 200 µM	> 200 µM	> 200 µM	
CC1(C)CC(=O)C2=C(C1)OC(N)=C(C#N)C2c1ccc(-n2cnc(Br)c2)cc1 (stereo not drawn) [Compound 8e, 2-Amino-4-(4-(4-bromo-1H-imidazol-1-yl)phenyl)-7,7-dimethyl-5-oxo-5,6,7,8-tetrahydro-4H-chromene-3-carbonitrile]	77.6 ± 1.58 µM	> 200 µM	74.87 ± 0.17 µM	30.6 ± 1.85 µM	
N#CC1=C(N)Oc2c(c(=O)oc3ccccc23)C1c1ccc(-n2cnnn2)cc1 (stereo not drawn) [Compound 15g, 4-(4-(1H-Tetrazol-1-yl)phenyl)-2-amino-5-oxo-4H,5H-pyrano[3,2-c]chromene-3-carbonitrile]	> 200 µM	> 200 µM	> 200 µM	> 200 µM	
Cc1ccc(-n2cc(COc3ccc(C4C(C#N)=C(N)Oc5c4c(=O)oc4ccccc54)cc3)nn2)cc1 (stereo not drawn) [Compound 15d, 2-Amino-5-oxo-4-(4-((1-(p-tolyl)-1H-1,2,3-triazol-4-yl)methoxy)phenyl)-4H,5H-pyrano[3,2-c]chromene-3-carbonitrile]	> 200 µM	> 200 µM	> 200 µM	> 200 µM	
Cc1cc2c(c(=O)o1)C(c1ccc(OCc3cn(-c4ccc(Br)cc4)nn3)cc1)C(C#N)=C(N)O2 (stereo not drawn) [Compound 17c, 2-Amino-4-(4-((1-(4-bromophenyl)-1H-1,2,3-triazol-4-yl)methoxy)phenyl)-7-methyl-5-oxo-4H,5H-pyrano[4,3-b]pyran-3-carbonitrile]	> 200 µM	> 200 µM	> 200 µM	> 200 µM	
N#CC1=C(N)Oc2c(c(=O)oc3ccccc23)C1c1ccc(-n2ccnn2)cc1 (stereo not drawn) [Compound 15f, 4-(4-(1H-1,2,3-Triazol-1-yl)phenyl)-2-amino-5-oxo-4H,5H-pyrano[3,2-c]chromene-3-carbonitrile]	163 ± 5.45 µM	156 ± 0.48 µM	145 ± 2.75 µM	72.9 ± 2.26 µM	
N#CC1=C(N)Oc2c(c(=O)oc3ccccc23)C1c1ccc(OCc2cn(-c3ccccc3)nn2)cc1 (stereo not drawn) [Compound 15a, 2-Amino-5-oxo-4-(4-((1-phenyl-1H-1,2,3-triazol-4-yl)methoxy)phenyl)-4H,5H-pyrano[3,2-c]chromene-3-carbonitrile]	> 200 µM	146.5 ± 0.53 µM	> 200 µM	> 200 µM	
COc1ccc(-n2cc(COc3ccc(C4C(C#N)=C(N)Oc5cc(C)oc(=O)c54)cc3)nn2)cc1 (stereo not drawn) [Compound 17e, 2-Amino-4-(4-((1-(4-methoxyphenyl)-1H-1,2,3-triazol-4-yl)methoxy)phenyl)-7-methyl-5-oxo-4H,5H-pyrano[4,3-b]pyran-3-carbonitrile]	> 200 µM	> 200 µM	52.2 ± 1.34 µM	> 200 µM	
COc1ccc(-n2cc(COc3ccc(C4C(C#N)=C(N)Oc5c4c(=O)oc4ccccc54)cc3)nn2)cc1 (stereo not drawn) [Compound 15e, 2-Amino-4-(4-((1-(4-methoxyphenyl)-1H-1,2,3-triazol-4-yl)methoxy)phenyl)-5-oxo-4H,5H-pyrano[3,2-c]chromene-3-carbonitrile]	> 200 µM	> 200 µM	> 200 µM	> 200 µM	
Cc1cnn(-c2ccc(C3C(C#N)=C(N)OC4=C3C(=O)CCC4)cc2)c1 (stereo not drawn) [Compound 7b, 2-Amino-4-(4-(4-methyl-1H-pyrazol-1-yl)phenyl)-5-oxo-5,6,7,8-tetrahydro-4H-chromene-3-carbonitrile]	163 ± 3.14 µM	> 200 µM	24 ± 2.27 µM	147 ± 3.61 µM	
Cc1cncn1-c1ccc(C2C(C#N)=C(N)OC3=C2C(=O)CC(C)(C)C3)cc1 (stereo not drawn) [Compound 8c, 2-Amino-7,7-dimethyl-4-(4-(5-methyl-1H-imidazol-1-yl)phenyl)-5-oxo-5,6,7,8-tetrahydro-4H-chromene-3-carbonitrile]	162 ± 6.91 µM	> 200 µM	83.2 ± 2.11 µM	133 ± 5.81 µM	
Cc1cc2c(c(=O)o1)C(c1ccc(-n3ccnn3)cc1)C(C#N)=C(N)O2 (stereo not drawn) [Compound 17f, 4-(4-(1H-1,2,3-Triazol-1-yl)phenyl)-2-amino-7-methyl-5-oxo-4H,5H-pyrano[4,3-b]pyran-3-carbonitrile]	> 200 µM	> 200 µM	30.3 ± 1.73 µM	> 200 µM	
CCc1nccn1-c1ccc(C2C(C#N)=C(N)OC3=C2C(=O)CC(C)(C)C3)cc1 (stereo not drawn) [Compound 8d, 2-Amino-4-(4-(2-ethyl-1H-imidazol-1-yl)phenyl)-7,7-dimethyl-5-oxo-5,6,7,8-tetrahydro-4H-chromene-3-carbonitrile]	137 ± 5.82 µM	> 200 µM	> 200 µM	19.8 ± 0.94 µM	
Cc1ccc(-n2cc(COc3ccc(C4C(C#N)=C(N)Oc5cc(C)oc(=O)c54)cc3)nn2)cc1 (stereo not drawn) [Compound 17d, 2-Amino-7-methyl-5-oxo-4-(4-((1-(p-tolyl)-1H-1,2,3-triazol-4-yl)methoxy)phenyl)-4H,5H-pyrano[4,3-b]pyran-3-carbonitrile]	> 200 µM	> 200 µM	> 200 µM	> 200 µM	
Cc1cc2c(c(=O)o1)C(c1ccc(OCc3cn(-c4ccccc4)nn3)cc1)C(C#N)=C(N)O2 (stereo not drawn) [Compound 17a, 2-Amino-7-methyl-5-oxo-4-(4-((1-phenyl-1H-1,2,3-triazol-4-yl)methoxy)phenyl)-4H,5H-pyrano[4,3-b]pyran-3-carbonitrile]	> 200 µM	> 200 µM	> 200 µM	80.5 ± 4.68 µM	
Cc1cc2c(c(=O)o1)C(c1ccc(-n3cnnn3)cc1)C(C#N)=C(N)O2 (stereo not drawn) [Compound 17g, 4-(4-(1H-Tetrazol-1-yl)phenyl)-2-amino-7-methyl-5-oxo-4H,5H-pyrano[4,3-b]pyran-3-carbonitrile]	> 200 µM	> 200 µM	39.2 ± 2.71 µM	164 ± 3.26 µM	
COc1cc([C@@H]2c3cc4c(cc3[C@@H](O[C@@H]3O[C@@H]5CO[C@@H](C)O[C@H]5[C@H](O)[C@H]3O)[C@H]3COC(=O)[C@H]23)OCO4)cc(OC)c1O [Etoposide, reference compound]					γH2AX levels (MCF7 cell line; MCF7, 24 hours): 8.8 ± 0.62; γH2AX levels (MCF7 cell line; MCF7, 48 hours): 39.44 ± 1.69; early apoptotic cells (MCF7 breast cancer cells; MCF7, 24 hours): 6.42 ± 0.27%; late apoptotic cells (MCF7 breast cancer cells; MCF7, 24 hours): 12.25 ± 0.08%; early apoptotic cells (MCF7 breast cancer cells; MCF7, 48 hours): 3.28 ± 0.16%; late apoptotic cells (MCF7 breast cancer cells; MCF7, 48 hours): 11.8 ± 0.29%; live cells (MCF7 breast cancer cells; MCF7, 48 hours): 83.15 ± 0.50%; cells in G1 phase (MCF7 cells; MCF7, 24 hours): 26.61 ± 0.54%; cells in G2 (G2/M) phase (MCF7 cells; MCF7, 24 hours): 49.03 ± 0.99%; G1 phase population (MCF7 cells; MCF7, 48 hours): 18.3 ± 1.67%; G2 (G2/M) phase population (MCF7 cells; MCF7, 48 hours): 59.36 ± 4.79%
N#CC1=C(N)OC2=C(C(=O)CCC2)C1c1ccc(-n2ccc(C(F)(F)F)n2)cc1 (stereo not drawn) [Compound 7e, 2-Amino-5-oxo-4-(4-(3-(trifluoromethyl)-1H-pyrazol-1-yl)phenyl)-5,6,7,8-tetrahydro-4H-chromene-3-carbonitrile]	72.2 ± 0.96 µM	> 200 µM	15 ± 0.78 µM	18 ± 0.45 µM	
Cc1cc(C)n(-c2ccc(C3C(C#N)=C(N)OC4=C3C(=O)CCC4)cc2)n1 (stereo not drawn) [Compound 7c, 2-Amino-4-(4-(3,5-dimethyl-1H-pyrazol-1-yl)phenyl)-5-oxo-5,6,7,8-tetrahydro-4H-chromene-3-carbonitrile]	194 ± 6.01 µM	> 200 µM	22.9 ± 1.31 µM	> 200 µM	
Cc1ccn(-c2ccc(C3C(C#N)=C(N)OC4=C3C(=O)CCC4)cc2)n1 (stereo not drawn) [Compound 7a, 2-amino-4-(4-(3-methyl-1H-pyrazol-1-yl)phenyl)-5-oxo-5,6,7,8-tetrahydro-4H-chromene-3-carbonitrile]	139 ± 3.89 µM	> 200 µM	190 ± 5.34 µM	89.7 ± 4.38 µM	
N#CC1=C(N)Oc2c(c(=O)oc3ccccc23)C1c1ccc(OCc2cn(-c3ccc(Br)cc3)nn2)cc1 (stereo not drawn) [Compound 15c, 2-Amino-4-(4-((1-(4-bromophenyl)-1H-1,2,3-triazol-4-yl)methoxy)phenyl)-5-oxo-4H,5H-pyrano[3,2-c]chromene-3-carbonitrile]	> 200 µM	66.9 ± 1.6 µM	> 200 µM	> 200 µM	

— publication PMC12135072 (RSC Medicinal Chemistry, 2025)
